RAM network inh: yeast RAM network inhibition | S. cerevisiae dse1pr::URA3 reporter, 5-FOA growth OD615, 2 d; analog-sensitive cbk1-as2 kinase mutant strain | inhibition, % at 50 µM | 1.8% of 190,000 active | AID 868;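 active = inhibition above a set limit, 3 SD over mean compound inhibition, cut at about 8.4% in these data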;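 also: inhibition rescues growth on 5-FOA so higher OD means more RAM inhibition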
NPY2 pot ag: human NPY-Y2 potentiation or agonism, primary screen | cells expressing NPY-Y2, potentiator/agonist read-out | 0.45% of 220,000 active | P49146 | activation, % at 3.6 µM; in the data active = activation above about 27%;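 also: cells stimulated with NPY near EC25 plus isoproterenol at EC100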
Target sequence (P49146 whole entry, looked up): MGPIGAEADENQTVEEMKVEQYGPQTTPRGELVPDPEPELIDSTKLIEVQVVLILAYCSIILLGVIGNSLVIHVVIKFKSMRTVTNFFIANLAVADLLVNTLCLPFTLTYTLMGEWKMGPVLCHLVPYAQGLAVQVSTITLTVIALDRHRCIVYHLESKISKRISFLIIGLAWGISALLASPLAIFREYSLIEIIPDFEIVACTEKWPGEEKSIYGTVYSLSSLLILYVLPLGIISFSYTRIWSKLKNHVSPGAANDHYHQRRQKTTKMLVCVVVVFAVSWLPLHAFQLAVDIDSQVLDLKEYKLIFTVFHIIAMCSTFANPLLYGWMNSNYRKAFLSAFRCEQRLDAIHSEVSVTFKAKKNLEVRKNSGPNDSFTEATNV
Insulin prom inh: TRM-6 insulin promoter activity inhibition | 0.9% of 130,000 active | TRM-6 cells, insulin promoter-eGFP reporter, imaging; reporter expression induced with tamoxifen | inhibition, % at 2 µM;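 active = inhibition above the mean plus 3 SD, with well images judged a real hit on visual review, cut at about 60% in these data, passing the limit was not always enough; inconclusive = inhibition over the cutoff but images rejected on review; inactive = inhibition not above the cutoff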
NPY Y1 blocker: blocks the human neuropeptide Y Y1 receptor; P25929; 1% of 200,000 active; inhibition, % at 3.6 µM; HEK293-CNG Y1 cells, membrane potential fluorescence; NPY at EC95, then isoproterenol;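 active = inhibition above the campaign mean inhibition of all tested compounds plus 3 SD, cut at about 20% in these data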
Target sequence (P25929 whole entry, looked up): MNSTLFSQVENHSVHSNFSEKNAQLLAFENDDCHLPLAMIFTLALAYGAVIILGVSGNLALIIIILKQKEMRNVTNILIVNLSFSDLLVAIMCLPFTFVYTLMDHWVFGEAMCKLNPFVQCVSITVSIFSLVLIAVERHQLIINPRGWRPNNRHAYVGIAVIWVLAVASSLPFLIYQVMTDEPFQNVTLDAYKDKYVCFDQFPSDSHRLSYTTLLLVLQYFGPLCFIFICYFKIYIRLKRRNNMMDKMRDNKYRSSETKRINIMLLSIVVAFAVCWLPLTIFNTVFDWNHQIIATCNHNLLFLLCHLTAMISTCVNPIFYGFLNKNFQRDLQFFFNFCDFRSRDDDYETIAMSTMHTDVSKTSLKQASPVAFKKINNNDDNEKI
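Test system: HEK293 cells co-expressing NPY Y1 receptor and cyclic-nucleotide gated channel; Also added: NPY (25 nM), isoproterenol (1 µM), Ro 20-1724 (25 µM); Compound dosing: one concentration, 3.6 µM, in 0.4% DMSO; Timing: dye 3 h, compound 60 min room temperature, stimulation 45 min; Technique: Membrane-potential fluorescent dye readout.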
NPY-Y2 antag: blocks the human neuropeptide Y Y2 receptor; P49146; NPY-Y2 expressing cells, antagonist mode; inhibition, % at 2.7 µM; 0.99% of 140,000 active; in the data active = inhibition above about 17%
NPY-Y1 PAM-ag: human NPY-Y1 potentiation or agonism, primary screen | 0.37% of 220,000 active | AID 1304 | NPY-Y1 expressing cells, potentiator/agonist activation | activation, % at 3.6 µM; in the data active = activation above about 33%, passing the limit was not always enough;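 also: cells stimulated with NPY at EC10 then isoproterenol at EC100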
Of the large screens only hits and unclear results are named; the others gave an inactive call. Shown are actives, neighbours in structure and some others; about 3.8% of the full set was active somewhere.

O=c1c2ccccc2nc(/C=C/c2c[nH]c3ccccc23)n1-c1ccc([N+](=O)[O-])cc1	none
COc1ccc(-n2cc(-c3ccc(OC)c(OC)c3)[nH]c2=S)cc1	none (no result: NPY-Y2 antag)
COc1ccc(OC)c(NS(=O)(=O)c2ccc(Cl)nc2)c1	none
CC1=CC(C)(C)n2c(O)c(N=NC(N)=S)c3c(C)ccc1c32	none (no result: Insulin prom inh)
CCOc1cccc(-c2nnc(SCC(=O)Nc3cccc(OC)c3)n2N)c1	none
Cc1cccc(OCc2nc(C#N)c(N3CC(C)CC(C)C3)o2)c1 (centres undefined)	NPY Y1 blocker 56, NPY-Y2 antag 18 (no result: Insulin prom inh)
CCN(CC)S(=O)(=O)c1ccc(NC(=O)Cc2cccs2)cc1	none (no result: NPY-Y2 antag)
CCN(CC)CCNC(=O)c1cc2c(-c3ccc(Cl)cc3)nn(C)c2s1	none (no result: Insulin prom inh)
CCN(CC)S(=O)(=O)c1ccc(OC)c(NC(=O)CSc2cc(Cl)ccc2Cl)c1	RAM network inh 9.2
O=c1c2c(nc3n1CCCCC3)-c1ccccc1CC21CCCCC1	RAM network inh 9.9
Cc1ccc(C(C(=O)NCc2ccccc2)N(Cc2cccs2)C(=O)c2ccc3c(c2)OCCO3)cc1 (centres undefined)	none
CN(C)CCNC(=O)c1ccc(CS(=O)(=O)c2ccc(Br)cc2)o1	none (no result: RAM network inh, Insulin prom inh)
O=C(O)CNC(=S)N(Cc1ccccc1)Cc1cccs1	none (no result: Insulin prom inh, NPY-Y2 antag)
COc1ccc(NC(=O)CC(c2ccc(F)cc2)c2ccc(OC(C)C)cc2)cc1 (centres undefined)	RAM network inh 9.3
COc1ccc(NC(=O)c2cc(S(=O)(=O)N3CCCC3)oc2C)cc1	none (no result: RAM network inh, Insulin prom inh, NPY Y1 blocker, NPY-Y2 antag)
COc1ccccc1NC(=O)C1CC(=O)OC1c1ccccc1 (centres undefined)	none
O=C(CN1CCN(c2ccc([N+](=O)[O-])cc2)CC1)Nc1nccs1	Insulin prom inh 77
CCn1cnc2sc(C(=O)Nc3ccccc3OC)c(C)c2c1=O	none (no result: RAM network inh, Insulin prom inh, NPY Y1 blocker, NPY-Y2 antag)
Cc1cc(C(F)(F)F)c(C#N)c(Sc2ccccc2)n1	RAM network inh 10.0
C(=N\Nc1ncnc2sc3c(c12)CCC3)/c1cccs1	none (no result: Insulin prom inh)
CCC(C)(C)n1nnnc1C(c1ccc(OC)c(OC)c1)N1CCN(c2cccc(OC)c2)CC1 (centres undefined)	NPY Y1 blocker 24, NPY-Y2 antag 22
Cn1cc(Br)c(C(=O)NN2C(=O)C3C(C2=O)C2C=CC3C23CC3)n1 (centres undefined)	none (no result: Insulin prom inh, NPY-Y2 antag)
Clc1ccc(OCc2nnc(SCc3nnc(-c4ccccc4)o3)o2)c(Cl)c1	RAM network inh 9.6
O=C(CSc1nnc(-c2ccco2)o1)c1ccc(O)cc1O	none (no result: Insulin prom inh, NPY-Y2 antag)
CCCn1c(Sc2nc3c(c(=O)[nH]c(=O)n3C)n2CCC)nc2c1c(=O)[nH]c(=O)n2C	none
COc1ccc2c(c1)CCc1c-2n[nH]c1C(=O)O	NPY2 pot ag 40
COCC(=O)NC1CC2CCC(C1)N2C(=S)Nc1ccccc1C(=O)OC (centres undefined)	none (no result: NPY-Y2 antag)
Cc1[nH]c(=O)[nH]c(=O)c1CSCC(=O)OCC(=O)c1ccc(Br)cc1	none (no result: NPY-Y2 antag)
O=C(Cn1nc(-c2ccccc2)ccc1=O)Nc1ccc(N2CCN(C(=O)c3ccccc3)CC2)cc1	NPY2 pot ag 33 (no result: Insulin prom inh)
COc1ccc(CN2C3CCCC2CC(NC(=O)/C=C/c2ccccc2)C3)cc1 (centres undefined)	none (no result: NPY-Y2 antag)
C=CCn1c(C)cc(C(=O)COC(=O)/C=C/c2ccc(OC)cc2)c1C	none (no result: NPY-Y2 antag)
CC1CC(=O)N(c2ccc(NCc3ccccc3Cl)c([N+](=O)[O-])c2)C1=O (centres undefined)	none
CC(C)CCNCC(O)CON=C1c2ccccc2-c2ccccc21 (centres undefined)	NPY2 pot ag 45, NPY-Y1 PAM-ag 45 (no result: Insulin prom inh, NPY-Y2 antag)
CCOC(=O)c1cc(-c2ccccc2)sc1NC(=O)C(C)Sc1nnc(C)s1 (centres undefined)	RAM network inh 11
CC1Oc2ccccc2N(CC(=O)NCc2ccc3c(c2)OCO3)C1=O (centres undefined)	none (no result: NPY-Y2 antag)
Fc1ccc(-c2csc3ncnc(N4CCc5ccccc5C4)c23)cc1	RAM network inh 9.1
COC(=O)CCN1CCN(S(=O)(=O)c2ccccc2Br)CC1	none (no result: Insulin prom inh, NPY-Y2 antag)
CCOC(=O)c1cccc(NC(=O)c2ccc(N(C)C)cc2)c1	none
Cc1ccc(NC(=S)N2CCC(N(C)CC3CCCO3)CC2)cc1 (centres undefined)	none (no result: NPY-Y2 antag)
CC(C)Oc1ccc(C(CC(=O)O)c2ccc(F)cc2)cc1 (centres undefined)	none (no result: RAM network inh, Insulin prom inh, NPY Y1 blocker, NPY-Y2 antag)
COc1cccc(-c2nc(=S)c3c(o2)CCCC3)c1	none (no result: NPY-Y2 antag)
COc1ccc(CNC(=O)C(c2ccc(C)cc2)N(Cc2cccs2)C(=O)c2ccc3c(c2)OCCO3)cc1 (centres undefined)	RAM network inh 8.7
Cc1cc(C)n2c(SCc3c(C)noc3C)nnc2n1	Insulin prom inh 80
Cc1cccc(-c2nnc(SCC#N)n2-c2ccccc2)c1	none
Cc1cccn2cc(CCNS(=O)(=O)c3cccs3)nc12	none (no result: RAM network inh, Insulin prom inh, NPY Y1 blocker, NPY-Y2 antag)
O=C(CSc1nnc(-c2ccccc2)o1)c1ccc2c(c1)OCCO2	RAM network inh 8.4 (no result: Insulin prom inh)
COc1ccc(NS(=O)(=O)c2cc(OC)ccc2NC(=O)c2cc(C)oc2C)cc1	NPY Y1 blocker 20
COc1ccc(-c2cn3ccc4ccccc4c3n2)cc1	Insulin prom inh 77
CCOc1ccc(NC(=O)Cn2nnc3c(cnn3-c3ccc(F)cc3)c2=O)cc1	none (no result: NPY-Y2 antag)
COc1ccc(/C=C2\CN(Cc3ccccc3)C/C(=C\c3ccc(OC)cc3)C2=O)cc1	RAM network inh 11
O=C(NCCc1ccccc1)C1CCN(C(=O)c2ccc([N+](=O)[O-])cc2)CC1	none (no result: Insulin prom inh, NPY-Y2 antag)
O=C(NCCc1cnn(-c2ccccc2)c1)c1cc(COc2c(F)cccc2F)on1	none (no result: Insulin prom inh, NPY-Y2 antag)
Cc1ccc(C)c(C(=O)COC(=O)c2cc(Cl)nc3ccccc23)c1	RAM network inh 9.6
CCOC(=O)C1=C(C)N(CCCC(=O)O)C(=O)NC1c1ccccc1OS(=O)(=O)c1ccc(C)cc1 (centres undefined)	RAM network inh 8.4
C=CCOc1c(Cl)cc(CNc2ccc(N(C)C)cc2)cc1OC	RAM network inh 8.4
O=C(Nc1cccc(Cl)c1N1CCCC1)c1ccc(Br)o1	NPY Y1 blocker 33, NPY-Y2 antag 33
N#Cc1nc(Cc2ccccc2)oc1N1CCN(c2ccccc2)CC1	none
Cc1c(C(=O)N/N=C/c2cccnc2)sc(=S)n1C	NPY2 pot ag 54.4, NPY-Y1 PAM-ag 57.1
CCCCCN(C(=O)CN(C)Cc1ccc(OC)cc1OC)c1c(N)n(CCCC)c(=O)[nH]c1=O	none
CCOC(=O)C1(Cc2cccc(OC)c2)CCN(Cc2cccc3c2OCO3)CC1	NPY Y1 blocker 21 (no result: Insulin prom inh, NPY-Y2 antag)
O=C1C2CC=CCC2C(=O)N1n1cnnc1 (centres undefined)	none (no result: NPY-Y2 antag)
Cc1ccc(C2C(C#N)=C(N)N(c3cccnc3)C3=C2C(=O)CCC3)c(C)c1 (centres undefined)	none (no result: NPY-Y2 antag)
O=C(NCCc1nnc2ccc(NCc3ccc(Cl)cc3)nn12)c1ccccc1	RAM network inh 8.5 (no result: NPY-Y2 antag)

Screening results: PubChem, several laboratories
